Lmaj promast: Leishmania major promastigote growth inhibition; Leishmania major promastigotes, resazurin fluorescence viability; inhibition, % at 10 µM; actives 9% (n = 200,000); in the data active = inhibition above about 50%;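 also: promastigotes grown with compound for 44 hours at 28 °C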
HCT116 bCat-KO: beta-catenin-lacking colon tumor cell growth suppression; viability, % at 10 µM; HCT116 beta-catenin knockout viability, CellTiter-Glo, 60 h; hits give low values; actives 1.5% (n = 140,000); AID 818;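 active = viability at or under a set limit, the compound median less 4 SD, cut at about 6% in these data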
HCT116 PTEN-null: suppresses growth of cells with PTEN deletion; HCT116 PTEN-null viability, CellTiter-Glo, 60 h; hits give low values; viability, % at 10 µM; actives 1.2% (n = 140,000); AID 827;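 active = viability at or below a set limit, 4 SD under the median of all tested compounds, cut at about 3.7% in these data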;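 also: PTEN knockout HCT116 line with beta catenin targeted HCT116 as companion control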
PMI act satM6P: activators of human phosphomannose isomerase at near-saturating mannose 6-phosphate. P34949. coupled PMI enzyme assay, resazurin fluorescence, 20 min; hits give high values; 1 = untreated enzyme, 0 = substrate-free blank. activation factor at 20 µM. actives 0.34% (n = 190,000). AID 1216;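 active = activation factor of 2 or more at 20 µM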
Target sequence (P34949 whole entry, looked up): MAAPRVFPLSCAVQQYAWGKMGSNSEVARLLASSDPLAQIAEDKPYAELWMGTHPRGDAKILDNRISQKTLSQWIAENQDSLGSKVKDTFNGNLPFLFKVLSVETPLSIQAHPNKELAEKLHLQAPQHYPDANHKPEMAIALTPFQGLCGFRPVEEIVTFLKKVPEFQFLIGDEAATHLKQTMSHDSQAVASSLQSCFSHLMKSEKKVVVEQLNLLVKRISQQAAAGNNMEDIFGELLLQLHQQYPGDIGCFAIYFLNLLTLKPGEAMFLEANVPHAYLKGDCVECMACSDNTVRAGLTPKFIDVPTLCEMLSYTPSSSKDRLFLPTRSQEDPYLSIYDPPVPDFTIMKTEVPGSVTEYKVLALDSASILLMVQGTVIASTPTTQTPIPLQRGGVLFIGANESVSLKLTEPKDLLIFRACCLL
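Test system: human phosphomannose isomerase with PGI, G6PDH, diaphorase coupling enzymes / Doses: 20 µM compound, 1% DMSO / Times: enzyme reaction with compound 20 min at room temperature / Measured by: Diaphorase-driven resazurin-to-resorufin fluorescence, excitation 544, emission 590 nm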
PMI activator: phosphomannose isomerase (human) activation; P34949; purified human PMI, coupled resazurin fluorescence, 20 min; hits give high values; 1 = vehicle control, 0 substrate-free wells; activation factor at 20 µM; actives 0.005% (n = 190,000); AID 1214;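 active = activation factor of 2 or more at 20 µM, relative to plate controls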
Large screens that a line does not name were inactive. This is a sample that favours compounds with a hit; in the whole collection about 9.6% have one here.

Cc1nnsc1C(=O)N/N=C/c1ccc(OC(F)(F)F)cc1	none (no result: HCT116 bCat-KO, HCT116 PTEN-null)
Cc1noc(C)c1CSCC(=O)N1CCN(c2ccc([N+](=O)[O-])cc2)CC1	none
Oc1c(C(c2cccs2)N2CCN(c3ccccc3)CC2)ccc2cccnc12 (stereo not given)	Lmaj promast 84, HCT116 bCat-KO 3.0
COc1ccc(C(C(=O)NC2CCCC2)N(C(=O)c2snc(-c3ccc(F)cc3)c2N)c2ccccc2)cc1 (stereo not given)	none
O=C(O)CCC(=O)N1CCN(c2ccccn2)CC1	none
C/C(=C\C=C\c1ccccc1)C(=O)c1c(C)cc(C)[nH]c1=O	none (no result: HCT116 bCat-KO, HCT116 PTEN-null)
CCN1C(=O)/C(=C/c2ccc(C)s2)NC1=S	none
CC1(C)CC(=O)c2sc(NC(=O)CCS(=O)(=O)c3ccccc3)nc2C1	Lmaj promast 77.8, HCT116 bCat-KO 3.6, HCT116 PTEN-null 3.7
CCN(CC)CCCNC(=O)c1cc2c(Cl)nc3ccccc3c2s1	Lmaj promast 98.2 (no result: HCT116 bCat-KO, HCT116 PTEN-null)
O=C(Nc1ncc(Cc2ccccc2)s1)C1COc2ccccc2O1 (stereo not given)	none
O=[N+]([O-])c1ccc(Sc2ccc(Cl)c(Cl)c2)nc1	none
CN(C)C(=O)N1CCN(C(=O)N2CCOCC2)CC1	none
COC(=O)NCc1cccc(CNC(=O)OC)c1	none
CCOc1ccc(CNC2CCCc3ccccc32)cc1 (stereo not given)	Lmaj promast 69.7 (no result: HCT116 bCat-KO, HCT116 PTEN-null)
CCCCCCCCCOC(=O)C[n+]1csc(CCO)c1C	Lmaj promast 97.9
C=CCn1c(N)cc(=O)nc1SC(C)C(=O)Nc1cccc2ccccc12 (stereo not given)	none
CC(=O)NC(CC(=O)Nc1nc(C)cs1)c1ccccc1 (stereo not given)	none (no result: HCT116 bCat-KO, HCT116 PTEN-null)
Cc1c(C(=O)O)sc(=S)n1-c1ccc(Cl)cc1	none
O=C(c1ccc(F)cc1)C(CN1CCOCC1)c1ccccc1 (stereo not given)	Lmaj promast 100.6, HCT116 bCat-KO 1.6, HCT116 PTEN-null 1.6
CCOC(=O)C1(CCCc2ccccc2)CCN(C(=O)CCc2cnn(C)c2)CC1	none (no result: HCT116 bCat-KO, HCT116 PTEN-null, PMI act satM6P, PMI activator)
COc1cc(CNCCc2ccc(S(N)(=O)=O)cc2)ccc1OCC(=O)NC1CCCCC1	none
CN(C)S(=O)(=O)c1ccc(C(=O)Nc2nnc(SCc3cccc(F)c3)s2)cc1	Lmaj promast 52
O=C(CNC(=O)c1cccc(Br)c1)N/N=C/c1ccc[nH]1	none (no result: HCT116 bCat-KO, HCT116 PTEN-null)
Fc1ccc(C(CNC(=S)NC2CCCCC2)N2CCOCC2)cc1 (stereo not given)	none (no result: HCT116 bCat-KO, HCT116 PTEN-null)
Cc1ccccc1NC(=S)N(CCc1c(C)[nH]c2ccc(F)cc12)Cc1ccncc1	Lmaj promast 98.4 (no result: HCT116 bCat-KO, HCT116 PTEN-null)
O=C(NCc1nc2ccccc2[nH]1)C1=C[C@@H](c2ccccc2)C[C@@H](OCCCCO)O1	none (no result: HCT116 bCat-KO, HCT116 PTEN-null)
COc1ccccc1C(=O)NCC(=O)N/N=C/c1cc(Br)ccc1OC(=O)/C=C\c1ccco1	Lmaj promast 92
O=C(CCNc1ccc(Br)cc1)c1cccc([N+](=O)[O-])c1	Lmaj promast 88 (no result: HCT116 bCat-KO, HCT116 PTEN-null)
O=C(NCCN1CCOCC1)/C(=C\c1ccc(Br)cc1)NC(=O)c1cccs1	none
O=C(CCCN1C(=O)/C(=C\c2cccc(Br)c2)SC1=S)Nc1cccnc1	Lmaj promast 58.5 (no result: HCT116 bCat-KO, HCT116 PTEN-null)
CCOC(=O)c1[nH]ncc1CN1CCN(Cc2ccc(C)cc2)C(CCO)C1 (stereo not given)	none (no result: HCT116 bCat-KO, HCT116 PTEN-null)
COc1ccc(-c2nn(-c3ccccc3)cc2/C=N/NC(N)=S)cc1OC	Lmaj promast 80.5
Cc1c(/C=N/NC(=O)c2ccccc2O)c2ccccn2c1C(=O)c1ccc(F)cc1	Lmaj promast 59
CCN(CC)c1ccc(/C=N/NC(=O)c2cccc(S(=O)(=O)Nc3ccccc3OC)c2)cc1	none (no result: HCT116 bCat-KO, HCT116 PTEN-null)
COc1cc(Cl)ccc1NC(=S)N(CCCN1CCOCC1)Cc1cn(C)c2ccccc12	Lmaj promast 89.4
Cc1c(NC(=S)Nc2cccc(Cl)c2)c(=O)n(-c2ccccc2)n1C	none (no result: HCT116 bCat-KO, HCT116 PTEN-null)
CC(NC(=S)NCCN1CCOCC1)C12CC3CC(CC(C3)C1)C2 (stereo not given)	Lmaj promast 91 (no result: HCT116 bCat-KO, HCT116 PTEN-null)
CC1CCCCN1C(=O)CSc1nnc(CSc2ncccn2)n1C (stereo not given)	none
Cc1cc(/C=N/n2cnnc2)c(C)n1-c1ccc(OCc2ccc(Cl)cc2)cc1	Lmaj promast 97.8, HCT116 bCat-KO 5.3
COc1cc(NC(=S)NC(=O)c2ccccc2F)ccc1NC(=O)c1cccs1	none (no result: HCT116 bCat-KO, HCT116 PTEN-null)
CN(C)S(=O)(=O)c1cccc(NC(=O)COC(=O)c2c[nH]c(=O)[nH]c2=O)c1	none (no result: HCT116 bCat-KO, HCT116 PTEN-null)
COc1ccc(NC(=S)N(Cc2ccc(C)cc2)Cc2ccccn2)cc1	Lmaj promast 95.4 (no result: HCT116 bCat-KO, HCT116 PTEN-null)
N#CC1=C(N)OC2=C(C(=O)CC(c3ccccc3)C2)C1c1cccnc1 (stereo not given)	Lmaj promast 93
CC(C)(C)NCc1ccc(OCc2cccs2)cc1	Lmaj promast 99.9 (no result: HCT116 bCat-KO, HCT116 PTEN-null)
COc1ccc(NC(=S)N2CCC(N(C)CCN3CCOCC3)CC2)cc1Cl	Lmaj promast 76.0
Cc1ccc(S(=O)(=O)Nc2cc(Cl)c(O)cc2C)cc1	none
C=CCOc1ccc(CNC(C)(C)CO)cc1OC	none
c1coc(Cn2nnnc2CN2CCN(C3CCCC3)CC2)c1	Lmaj promast 74.0
COc1ccc(N2CCN(C(CNC(=O)C(=O)NCc3cccs3)c3ccco3)CC2)cc1 (stereo not given)	none (no result: HCT116 bCat-KO, HCT116 PTEN-null)
N#C/C(=C\c1cccnc1)C(=O)NC1CCCCC1	none
CC1CCC(C(C)C)C(OC(=O)Cn2c(-c3ccc(Br)cc3)[n+](C)c3ccccc32)C1 (stereo not given)	Lmaj promast 100 (no result: HCT116 bCat-KO, HCT116 PTEN-null)
COc1cnc(-c2ccccn2)nc1Oc1ccc(F)cc1F	none (no result: HCT116 bCat-KO, HCT116 PTEN-null)
COC(=O)C1CCN(S(=O)(=O)c2ccc(OC)cc2)CC1	none
C=CCc1cc(Cl)ccc1OCCNCCOC	Lmaj promast 95.0 (no result: HCT116 bCat-KO, HCT116 PTEN-null)
O=S(=O)(Nc1cccc(-c2cn3cccnc3n2)c1)c1ccccc1	Lmaj promast 88
COC(=O)CCN(C(=O)C1C2CC3CC(C2)CC1C3)c1ccccn1 (stereo not given)	none
Cn1c(Cc2ccccc2)nnc1SCc1ccc(C(=O)O)cc1	none
Cc1ccccc1Nc1c(-c2cccnc2)nc2cccc(C)n12	none (no result: HCT116 bCat-KO, HCT116 PTEN-null)
CC1=NN(C(N)=S)C(=O)C1N=Nc1ccc(O)cc1 (stereo not given)	Lmaj promast 57.8 (no result: HCT116 bCat-KO, HCT116 PTEN-null)
Cc1sc(NC(=O)CN(CCc2ccccc2)C(=O)C2CC2)c(C(N)=O)c1C	none (no result: HCT116 bCat-KO, HCT116 PTEN-null)
Cc1cc2cc(C=C(C#N)C#N)c(Cl)nc2cc1C	none
COc1ccc(/C=C/C(=O)Nc2c(C)nn(C)c2C)cc1COc1ccc(Cl)cc1Br	none
CCOC(=O)C1(CCOc2ccccc2)CCN(CCCn2cccn2)CC1	Lmaj promast 79 (no result: HCT116 bCat-KO, HCT116 PTEN-null)
CCN(CC)CCNC(=O)COc1ccc(Cl)cc1Cl	Lmaj promast 75
CCOC(=O)C1=C(C)OC(N)=C(C#N)C1c1cc2c(cc1[N+](=O)[O-])OCO2 (stereo not given)	none (no result: HCT116 bCat-KO, HCT116 PTEN-null)
COC(=O)c1ccc(-n2c(C)cc(C(=O)COC(=O)CC3Sc4ccccc4NC3=O)c2C)cc1 (stereo not given)	Lmaj promast 65.3
Fc1ccccc1N1CCN(CC2CC3C=CC2C3)CC1 (stereo not given)	Lmaj promast 89.5
CC(C)c1ccc(NC(=O)COc2nnc(-c3cccs3)c(-c3cccs3)n2)cc1	Lmaj promast 83

Compound activity (PubChem)
